Assay outcomes: PubChem, SRMLSC
HCT116 bCat-KO: primary screen for growth suppressors in beta-catenin knockout HCT116 cells (colon tumor, human). 140,000 compounds, 1.5% hits. HCT116 beta-catenin knockout viability, CellTiter-Glo, 60 h; stronger effect = lower value. viability, % at 10 µM. AID 818, 2007;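 active = viability at or under a set limit, the compound median less 4 SD, cut at about 6% in these data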
PTEN del growth: growth suppression of PTEN-null HCT116, primary screen, cell-based, CellTiter-Glo; HCT116 PTEN-null viability, 60 h; stronger effect = lower value; viability, % at 10 µM; 140,000 compounds, 1.2% hits;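 active = viability at or below a set limit, 4 SD under the median of all tested compounds, cut at about 3.7% in these data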;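 also: PTEN knockout HCT116 line with beta catenin targeted HCT116 as companion control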
H69AR inhibit: proliferation blockers of H69AR lung cancer cells, primary screen, cell-based, human, 86K library | 85,000 compounds, 6% hits | AID 598, 2007 | H69AR lung tumor viability, ATP luminescence, 72 h; stronger effect = lower value | viability, % at 10 µM;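 active = viability at or below 40%; inactive = viability above 40%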;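 also: multidrug resistant small cell line overexpressing MRP-1 efflux transporter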
HUVEC prolif 384: inhibitors of HUVEC proliferation, primary screen, cell-based, 384-well | CellTiter-Glo luminescence, 72 h; stronger effect = lower value | viability, % at 10 µM (by protocol) | 86,000 compounds, 1.1% hits | AID 648, 2007;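 active = viability at or below 30%; inactive = viability above 30%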
Lung fibro prol: antiproliferative effect on LL 47 fibroblasts – human, LL 47 cells, CellTiter-Glo luminescence, primary screen; LL 47 human lung fibroblast viability, ATP luminescence; stronger effect = lower value; viability, % at 10 µM; 85,000 compounds, 1.1% hits; AID 719, 2007;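 active = viability at or below 50% in the single dose screen; inactive = viability above 50%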;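 also: compound exposure lasted 72 h before the ATP readout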
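Signal: luminescent ATP detection, CellTiter-Glo; assay system: LL 47 human lung fibroblasts; input: 1,150 cells/well; incubation: overnight cell rest, 72 h compound treatment at 37 °C; measure: % viability versus median cells-only luminescence; medium: IMEM growth medium with 15% fetal bovine serum; dosing: compound addition at 0.1% DMSO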
Large screens that a line does not name were inactive. The full list was thinned out, with hits kept by preference.

CCOc1cccc(/C=N/Nc2ccc(S(=O)(=O)N(CC)CC)cn2)c1O	HCT116 bCat-KO 3.8, PTEN del growth 2.8 (no result: H69AR inhibit, HUVEC prolif 384, Lung fibro prol)
Cc1cc2nc(C)n(CCCN)c2cc1C	H69AR inhibit 13
O=C(CCCCn1c(=O)c2ccccc2n(Cc2ccc(F)cc2Cl)c1=O)NCc1ccco1	H69AR inhibit 24.3
CC(=O)Nc1ccc(S(=O)(=O)N2CCN(C(=O)Cc3ccccc3)CC2)cc1	none
[N-]=[N+]=NC1C[C@H](n2ccc(=O)[nH]c2=O)O[C@@H]1CO (some centres undefined)	HCT116 bCat-KO 1.1, PTEN del growth 1.0 (no result: H69AR inhibit, HUVEC prolif 384, Lung fibro prol)
CCOc1cc(-c2c(C)c(CC)nc(N)c2C#N)ccc1O	H69AR inhibit 36
COc1ccc(-c2cc3ccccc3oc2=O)cc1NC(=O)c1ccc(Br)o1	H69AR inhibit 32
COc1ccc(NC(=O)CCc2ccccc2)cc1NC(=O)c1ccco1	H69AR inhibit 36
O=C(COc1cccc2ccccc12)NNC(=O)C1CCCO1 (centres undefined)	none (no result: H69AR inhibit, HUVEC prolif 384, Lung fibro prol)
CC(NC(=O)N(Cc1ccccc1)Cc1ccc2c(c1)OCO2)(C(F)(F)F)C(F)(F)F	none
CCn1cc(CNC(=O)CCSc2nc(-c3ccco3)cc(C(F)(F)F)n2)cn1	H69AR inhibit 32
COc1ccccc1NC(=O)CSc1nnc(COc2ccc(Cl)cc2)n1Cc1ccco1	none
Cc1cc(OCCNCCO)cc(C)c1Cl	none
Cc1ccc(OCC(=O)N2CCN(c3nnc(-c4ccccc4)c4ccccc34)CC2)cc1	none
CCOC(=O)C1=C(c2ccccc2)N=c2s/c(=C\c3cccc(O)c3)c(=O)n2C1c1cccs1 (centres undefined)	HCT116 bCat-KO 1.5, PTEN del growth 1.5 (no result: H69AR inhibit, HUVEC prolif 384, Lung fibro prol)
COc1ccc(NS(=O)(=O)c2cc(C)ccc2C)cc1	H69AR inhibit 13
N#Cc1cn(CC(=O)N2CCCC2)c2ccccc12	none
Cc1ccc(-c2nnc3ccc(SCC(=O)N4CCCc5ccccc54)nn23)cc1	none (no result: H69AR inhibit, HUVEC prolif 384, Lung fibro prol)
CCCC[n+]1ccn(C2=C([O-])c3ccccc3C(=O)/C2=N\S(=O)(=O)c2ccc(Br)cc2)c1	none (no result: H69AR inhibit, HUVEC prolif 384, Lung fibro prol)
O=C(N1CCOCC1)N1CCCN(C(=O)N2CCOCC2)CC1	H69AR inhibit 36
COc1ccc(NC(=O)c2cc(-c3ccc(C)o3)nc3ccccc23)cc1OC	H69AR inhibit 35
Cc1ccc(-n2c(C)cc(C(=O)CSc3n[nH]c(N)n3)c2C)cc1	H69AR inhibit 31.8
CS(=O)(=O)NCCSCc1ccc(Cl)cc1	none
Cc1cc(C)c(C)c(S(=O)(=O)N2CCN(C(=O)c3cc(=O)[nH]c4ccccc34)CC2)c1C	H69AR inhibit 12
Cc1cc(C)cc(N=Cc2ccc([N+](=O)[O-])s2)c1	HCT116 bCat-KO 1.9, PTEN del growth 1.8 (no result: H69AR inhibit, HUVEC prolif 384, Lung fibro prol)
COC(=O)c1ccc(C(=O)OC)c(NC(=O)CN2CCN(c3ccc(OC)cc3)CC2)c1	none
CCCCNC(=S)N(C)/N=C/c1ccc(OCC(=O)Nc2ccc(OC)cc2)c(OC)c1	none (no result: H69AR inhibit, HUVEC prolif 384, Lung fibro prol)
COc1cc(CNCCc2ccc(S(N)(=O)=O)cc2)ccc1OCc1ccc(Cl)cc1	HCT116 bCat-KO 0.6, PTEN del growth 0.6 (no result: H69AR inhibit, HUVEC prolif 384, Lung fibro prol)
COc1ccccc1-n1cnc2cc(NCc3ccco3)ccc21	H69AR inhibit 23
CS/C(=N\S(=O)(=O)c1ccccc1)c1ccccc1	none (no result: H69AR inhibit, HUVEC prolif 384, Lung fibro prol)
COc1ccc(-c2cc(-c3ccc(OC)cc3)c(C#N)c(SC)n2)cc1	none
CN(C)S(=O)(=O)c1cccc(N=C2NN=C(c3ccccc3)CS2)c1	HCT116 bCat-KO 5.2, PTEN del growth 3.8 (no result: H69AR inhibit, HUVEC prolif 384, Lung fibro prol)
CCOC(=O)c1cnc2nc(NCc3ccc(OCc4ccccc4)cc3)[nH]n2c1=O	none
O=C(Nc1nc(-c2ccccc2)cs1)C1COc2ccccc2O1 (centres undefined)	none
COc1ccc(/C=C2\CN(Cc3ccccc3)C/C(=C\c3ccc(OC)cc3)C2=O)cc1	HCT116 bCat-KO 1.7, PTEN del growth 1.6 (no result: H69AR inhibit, HUVEC prolif 384, Lung fibro prol)
CCOc1cccc(-c2nnc3n2N=C(c2cc(OC)ccc2OC)CS3)c1	H69AR inhibit 20.6
Cc1noc(C)c1COc1cccc(C(=O)OCC(=O)N2CC(=O)Nc3ccccc32)c1	H69AR inhibit 22
Cc1ccc2nc(/C(C#N)=C\c3cc(C)n(-c4cccc([N+](=O)[O-])c4)c3C)[nH]c2c1	none
O=C(Nc1ccc(Cl)cc1C(=O)NCC1CCCO1)c1ccco1 (centres undefined)	none
O=C1CN(C(=O)c2ccccn2)c2ccccc2N1	none
NC(=O)CC(O)c1cccc(Cl)c1 (centres undefined)	none
